Source: PubChem
Rows were chosen to be rich in hits. Some 2.1% of all compounds tested hit in one or more screens of this group.
STAT3 act-1: IL-6 driven STAT3 reporter potentiators, primary screen, U3A cells, luciferase, luminescence, MLSCN library. hit rate 0.91% among 190,000. activation (% of control), % at 5.6 µM. IL-6 STAT3-luciferase reporter; 100% = signal with IL-6 EC80 alone;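 active = activation above the screen-wide mean of compound activation plus 3 SD, cut at about 130% in these data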;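 also: 0% = background luminescence of wells with medium and substrate only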
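Test system: Human STAT1-deficient U3A cells with stable STAT3-luciferase reporter | Also added: Interleukin-6, 33 ng/mL | Timing: Compound pre-incubation 1 h before IL-6, then 6 h stimulation at 37 °C | Technique: Luciferase reporter luminescence | Read-out: Percent of IL-6-only median luminescence | Benchmarks: IL-6-only wells as 100% reference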
TNF necrop inh: inhibitors of TNF-alpha triggered necroptosis, primary screen, cell-based, Jurkat FADD-/-, single concentration. Jurkat FADD-/- TNF necroptosis rescue, ATP luminescence, 24 h; 0 = TNF only, 100 = no-TNF cells. activation (protection from cell death), % at 10 µM. hit rate 0.068% among 220,000. AID 463075, 2010;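 active = activation, meaning protection from cell death, of at least 50% relative to plate controls; inactive = activation below 50%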;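 also: necroptosis triggered by 40 ng/mL TNF-alpha added together with compound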
STAT3 blocker: IL-6 driven STAT3 reporter inhibitors, primary screen, U3A cells, luciferase, luminescence, MLSCN library; IL-6 STAT3-luciferase reporter; host cell line lacks STAT1; inhibition, % at 5.5 µM; hit rate 0.89% among 190,000;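 active = inhibition above the mean inhibition across all screened compounds plus 3 SD, cut at about 44% in these data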;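 also: 0% = DMSO only wells and 100% = 100 µM nifuroxazide control wells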
STAT1 inh: STAT1 signaling inhibitors, primary screen, cell-based, HTS, luciferase reporter. AID 920, 2007. hit rate 0.35% among 200,000. inhibition, % at 5.5 µM. NIH 3T3 STAT1-luciferase reporter, IFN-gamma, luminescence;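 active = inhibition above a set limit, the mean inhibition across all tested compounds plus 3 SD, cut at about 34% in these data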;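 also: 0% = IFN-gamma with DMSO and 100% = IFN-gamma with 300 µM nifuroxazide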
zVAD death inh: inhibitors of zVAD-triggered necroptosis, primary screen, L929 cells; viability rescue, % at 10 µM; AID 1377, 2008; hit rate 0.38% among 220,000; L929 zVAD necroptosis rescue, ATP luminescence, 24 h; with zVAD 60 µM;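 active = activation, scaled between plate controls, above about 75%, limit read from the data; inactive = activation under that limit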;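 also: 0% = zVAD with DMSO and 100% = DMSO alone without zVAD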
STAT3 act-2: STAT3 reporter potentiators, retest of hits, confirmation, U3A cells, luciferase, luminescence; hit rate 64% among 1,200; IL-6 potentiation; U3A cells lack STAT1; 100 means same as IL-6 alone; potentiation (% of control), % at 5.7 µM; shares compounds with STAT3 act-1;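 active = percent activation of the STAT3 luciferase reporter above a set limit taken from the earlier primary screen, cut at about 130% in these data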;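 also: 0% = background signal of medium plus substrate and 100% = median of IL-6 with DMSO wells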
NFkB act STAT3ct: NF-kB reporter activators in human cells, counter-screen for STAT3 activator project; AID 1309, 2008; hit rate 11% among 1,200; shares compounds with STAT3 act-1; NF-kappaB reporter activation; activation (% of control), % at 5.7 µM; in the data active = activation above about 120%;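 also: reporter induced by TNF-alpha stimulation; 100% = median of stimulated DMSO wells and 0% = no signal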
STAT1 act: STAT1 reporter activators, IFN-gamma induced, counter-screen for STAT3 activator project, cell-based, NIH 3T3, luciferase luminescence. shares compounds with STAT3 act-1. activation (% of control), % at 5.7 µM. NIH 3T3 STAT1-luciferase reporter. hit rate 13% among 1,200;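 active = activation above the solvent-only control well mean plus 3 SD, set per screening run, cut at about 120% in these data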;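 also: 100% = IFN-gamma with DMSO median signal so 100% means no change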
Numbers without * were called inactive.

What do the screens show for `CSc1ccc(/C=N/NC(=O)CNc2ccc3ccccc3c2)cc1`?
STAT3 act-1: 146*; TNF necrop inh: 1; STAT3 blocker: -48; STAT1 inh: 0; STAT3 act-2: 140*; NFkB act STAT3ct: 107; STAT1 act: 98

Results for Cc1cccc(OCCCC(=O)Nc2ccc(S(=O)(=O)Nc3onc(C)c3C)cc2)c1 ?
STAT3 act-1: 96; TNF necrop inh: 1; STAT3 blocker: 6; STAT1 inh: -5; zVAD death inh: 0

Results for c1ccc2c(-c3nc4ncccc4o3)cccc2c1 ?
STAT3 act-1: 141*; TNF necrop inh: -5; STAT3 blocker: -43; STAT1 inh: -3; zVAD death inh: 1; STAT3 act-2: 124; NFkB act STAT3ct: 109; STAT1 act: 110

Results for O=C1N=c2ccccc2=C1c1c(O)n(-c2cccc(F)c2)[nH]c1=O ?
STAT3 act-1: 110; TNF necrop inh: 0; STAT3 blocker: -12; STAT1 inh: 2; zVAD death inh: 0

What do the screens show for `C/C(=N\Nc1nc2ccccc2[nH]1)c1cc2ccccc2o1`?
STAT3 act-1: 143*; TNF necrop inh: 5; STAT3 blocker: -49; STAT1 inh: -8; zVAD death inh: 8; STAT3 act-2: 176*; NFkB act STAT3ct: 122*; STAT1 act: 134*

What do the screens show for `COc1cccc(C(=O)OCC(=O)c2c[nH]c3ccccc23)c1O`?
STAT3 act-1: 144*; TNF necrop inh: 0; STAT3 blocker: -50; STAT1 inh: -4; zVAD death inh: 2; STAT3 act-2: 138*; NFkB act STAT3ct: 114; STAT1 act: 94

Results for CCOc1ccc(/C=C/[N+](=O)[O-])c2ccccc12 ?
STAT3 act-1: 137*; TNF necrop inh: -15; STAT3 blocker: -36; STAT1 inh: -5; zVAD death inh: 4; STAT3 act-2: 121; NFkB act STAT3ct: 118; STAT1 act: 101

How did Cc1ccc(-c2nc(NCc3ccco3)c3ccccc3n2)cc1 do in these assays?
STAT3 act-1: 139*; TNF necrop inh: 1; STAT3 blocker: -46; STAT1 inh: 3; zVAD death inh: 0; STAT3 act-2: 153*; NFkB act STAT3ct: 109; STAT1 act: 109

Results for Clc1ncccc1-c1nc2ccccc2s1 ?
STAT3 act-1: 100; TNF necrop inh: 0; STAT3 blocker: 2; STAT1 inh: -26; zVAD death inh: 24

How did COc1ccc(CCNc2ccc(N3C(=O)CC(C)C3=O)cc2[N+](=O)[O-])cc1 (centres undefined) do in these assays?
STAT3 act-1: 97; TNF necrop inh: 0; STAT3 blocker: 7; STAT1 inh: 3; zVAD death inh: 3

Results for CN(C)C(=O)COC(=O)/C=C/c1ccccc1[N+](=O)[O-] ?
STAT3 act-1: 162*; TNF necrop inh: 0; STAT3 blocker: -73; STAT1 inh: 25; zVAD death inh: 0; STAT3 act-2: 143*; NFkB act STAT3ct: 104; STAT1 act: 73

How did COc1ccc(C2CC3(CC(C)(C)NC(SC)=N3)Oc3cc(O)cc(C)c32)cc1 (centres undefined) do in these assays?
STAT3 act-1: 537*; TNF necrop inh: 6; STAT3 blocker: inactive; STAT1 inh: -25; zVAD death inh: 12; STAT3 act-2: 382*; NFkB act STAT3ct: 114; STAT1 act: 127*

How did CC(Oc1ccc(F)cc1)C(=O)Nc1ccc2ccccc2c1 (centres undefined) do in these assays?
STAT3 act-1: 139*; TNF necrop inh: 1; STAT3 blocker: -37; STAT1 inh: -6; zVAD death inh: 0; STAT3 act-2: 136*; NFkB act STAT3ct: 103; STAT1 act: 109

What do the screens show for `CCC(C)(C(=O)NC1CCCC1)N(C(=O)c1cnccn1)c1ccccc1` (centres undefined)?
STAT3 act-1: 137*; TNF necrop inh: 0; STAT3 blocker: -40; STAT1 inh: 0; zVAD death inh: -1; STAT3 act-2: 117; NFkB act STAT3ct: 100; STAT1 act: 103

How did COC(=O)c1cc2ccsc2n1CC(=O)Nc1cc(Cl)ccc1OC do in these assays?
STAT3 act-1: 152*; TNF necrop inh: -6; STAT3 blocker: -51; STAT1 inh: 7; zVAD death inh: 1; STAT3 act-2: 147*; NFkB act STAT3ct: 93; STAT1 act: 95

Results for CCOC(=O)CN1C(=O)C2(OCCCO2)c2ccccc21 ?
STAT3 act-1: 106; TNF necrop inh: -1; STAT3 blocker: -5; STAT1 inh: -5; zVAD death inh: 0

Results for CCOC(=O)c1cnn(-c2cc(C)c3ccccc3n2)c1N ?
STAT3 act-1: 170*; TNF necrop inh: 0; STAT3 blocker: -75; STAT1 inh: 2; zVAD death inh: 0; STAT3 act-2: 173*; NFkB act STAT3ct: 117; STAT1 act: 107

How did O=C(NCc1ccccc1)c1c[nH]c2ccc(S(=O)(=O)Nc3ccc4c(c3)OCCO4)cc2c1=O do in these assays?
STAT3 act-1: 103; TNF necrop inh: 1; STAT3 blocker: 0; STAT1 inh: 4; zVAD death inh: 38

What do the screens show for `CCCn1c(=O)c(C(=O)Nc2ccccc2)c(O)c2ccccc21`?
STAT3 act-1: 137*; TNF necrop inh: -1; STAT3 blocker: -41; STAT1 inh: -6; zVAD death inh: 1; STAT3 act-2: 122; NFkB act STAT3ct: 103; STAT1 act: 100

How did Oc1c(Br)cc(Br)cc1C=Nc1ccc2c(c1)OCCO2 do in these assays?
STAT3 act-1: 97; TNF necrop inh: -3; STAT3 blocker: 9; STAT1 inh: -7; zVAD death inh: 0

Results for CCOC(=O)CC(=O)CSc1nc(-c2ccc3c(c2)OCO3)cc(C(F)(F)F)c1C#N ?
STAT3 act-1: 140*; TNF necrop inh: -2; STAT3 blocker: -34; STAT1 inh: 8; zVAD death inh: 0; STAT3 act-2: 118; NFkB act STAT3ct: 98; STAT1 act: 93

How did Cc1ccc(-c2nc3ccccc3n3nnnc23)cc1 do in these assays?
STAT3 act-1: 174*; TNF necrop inh: 0; STAT3 blocker: -84; STAT1 inh: -5; zVAD death inh: 0; STAT3 act-2: 185*; NFkB act STAT3ct: 131*; STAT1 act: 148*
